Reference: ChEMBL document CHEMBL4396951, “Optimization and anti-inflammatory evaluation of methyl gallate derivatives as a myeloid differentiation protein 2 inhibitor” (Bioorg Med Chem, 2019)
One block for each compound: values may come before it. Activity calls are given as the source filed them. No cut-off for these calls is given here.

Columns and labels:
Peritoneal macrophage [1] = assay: Antiinflammatory activity in C57BL/6 mouse primary peritoneal macrophages assessed as inhibition of LPS-induced TNFalpha production at 10 uM preincubated for 30 mins followed by LPS stimulation and measured after 24 hrs by sandwich ELISA; type: functional, cell-based
Outline: (§1)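 Thioglycollate-elicited mouse peritoneal macrophages in RPMI-1640/10% FBS. Compound pretreatment for 30 min (10 μM for single-point screening, graded concentrations for dose-response), then 0.5 μg/mL LPS for 24 h. TNF-α and IL-6 in culture medium measured by sandwich ELISA and normalized to total protein in cell lysates; n = 3.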

Peritoneal macrophage [2] = assay: Antiinflammatory activity in C57BL/6 mouse primary peritoneal macrophages assessed as inhibition of LPS-induced IL-6 production at 10 uM preincubated for 30 mins followed by LPS stimulation and measured after 24 hrs by sandwich ELISA; type: functional, cell-based; outline: as §1
Peritoneal macrophage [3] = assay: Antiinflammatory activity in C57BL/6 mouse primary peritoneal macrophages assessed as inhibition of LPS-induced TNFalpha production preincubated for 30 mins followed by LPS stimulation and measured after 24 hrs by sandwich ELISA; type: functional, cell-based; outline: as §1
Peritoneal macrophage [4] = assay: Antiinflammatory activity in C57BL/6 mouse primary peritoneal macrophages assessed as inhibition of LPS-induced IL-6 production at 10 uM preincubated for 30 mins followed by LPS stimulation and measured after 24 hrs by sandwich ELISA relative to control; type: functional; conditions: C57BL/6, Peritoneal macrophage; outline: as §1
Peritoneal macrophage [5] = assay: Antiinflammatory activity in C57BL/6 mouse primary peritoneal macrophages assessed as inhibition of LPS-induced TNFalpha production at 10 uM preincubated for 30 mins followed by LPS stimulation and measured after 24 hrs by sandwich ELISA relative to control; type: functional; conditions: C57BL/6, Peritoneal macrophage; outline: as §1
Peritoneal macrophage [6] = assay: Antiinflammatory activity in C57BL/6 mouse primary peritoneal macrophages assessed as inhibition of LPS-induced IL-6 production preincubated for 30 mins followed by LPS stimulation and measured after 24 hrs by sandwich ELISA; type: functional, cell-based; outline: as §1
[7] = Stability of compound in pH 7.4 phosphate buffer at 20 uM measured up to 25 mins by UV-VIS spectroscopy; type: physicochemical; conditions: pH 7.4, 25 min

SMILES: COc1cc(CC(=O)Nc2ccc3c(c2)CCC3)cc(OC)c1
inhibition (Peritoneal macrophage [1]): Active | inhibition (Peritoneal macrophage [2]): Active

SMILES: Cc1ccc(C(=O)Nc2ccc3c(c2)CCC3)s1
inhibition (Peritoneal macrophage [1]): Active | inhibition (Peritoneal macrophage [2]): Active

SMILES: O=C(Nc1ccc2c(c1)CCC2)c1cc2ccccc2[nH]1
inhibition (Peritoneal macrophage [1]): Active | inhibition (Peritoneal macrophage [2]): Active

SMILES: COc1ccc(CNC(=O)c2cc(O)c(O)c(O)c2)cc1OC
inhibition (Peritoneal macrophage [1]): Active | inhibition (Peritoneal macrophage [2]): Active

SMILES: CCN(CC)c1ccc(C(=O)Nc2ccc3c(c2)CCC3)cc1
inhibition (Peritoneal macrophage [1]): Active | inhibition (Peritoneal macrophage [2]): Active

SMILES: COc1cc(/C=C/C(=O)Nc2ccc3c(c2)CCC3)cc(OC)c1OC
inhibition (Peritoneal macrophage [1]): Active | inhibition (Peritoneal macrophage [2]): Active

SMILES: O=C(Nc1ccc2c(c1)CCC2)c1ccc(Cl)c([N+](=O)[O-])c1
inhibition (Peritoneal macrophage [1]): Active | inhibition (Peritoneal macrophage [2]): Active

SMILES: O=C(/C=C/c1ccccc1C(F)(F)F)Nc1ccc2c(c1)CCC2
inhibition (Peritoneal macrophage [1]): Active | inhibition (Peritoneal macrophage [2]): Active

SMILES: O=C(Nc1ccc2c(c1)CCC2)c1cc(Cl)nc(Cl)c1
inhibition (Peritoneal macrophage [1]): Active | inhibition (Peritoneal macrophage [2]): Active

SMILES: COc1ccc(OC)c(/C=C/C(=O)Nc2ccc3c(c2)CCC3)c1
inhibition (Peritoneal macrophage [1]): Active | inhibition (Peritoneal macrophage [2]): Active

SMILES: O=C(Nc1ccc(F)cc1)c1cc(O)c(O)c(O)c1
inhibition (Peritoneal macrophage [1]): Active | inhibition (Peritoneal macrophage [2]): Active

SMILES: O=C(/C=C/c1cccc(OC(F)(F)F)c1)Nc1ccc2c(c1)CCC2
inhibition (Peritoneal macrophage [1]): Active | inhibition (Peritoneal macrophage [2]): Active

SMILES: CN1CCN(Cc2ccc(NC(=O)c3cc(O)c(O)c(O)c3)cc2)CC1
inhibition (Peritoneal macrophage [1]): Active | inhibition (Peritoneal macrophage [2]): Active

Stability [7]: Stable
SMILES: COc1ccc2cc(C(=O)Nc3ccc4c(c3)CCC4)[nH]c2c1
inhibition (Peritoneal macrophage [3]): Dose-dependent effect | inhibition at 10 µM (Peritoneal macrophage [4]): > 50% | inhibition (Peritoneal macrophage [1]): Active | inhibition at 10 µM (Peritoneal macrophage [5]): > 50% | inhibition (Peritoneal macrophage [6]): Dose-dependent effect | inhibition (Peritoneal macrophage [2]): Active

SMILES: CN(C)c1cccc(C(=O)Nc2ccc3c(c2)CCC3)c1
inhibition (Peritoneal macrophage [1]): Active | inhibition (Peritoneal macrophage [2]): Active

SMILES: CCOc1ccc(NC(=O)c2cc(O)c(O)c(O)c2)cc1
inhibition (Peritoneal macrophage [1]): Active | inhibition (Peritoneal macrophage [2]): Active

SMILES: CC(=O)N1CCc2cc(NC(=O)c3cc(O)c(O)c(O)c3)ccc21
inhibition (Peritoneal macrophage [1]): Active | inhibition (Peritoneal macrophage [2]): Active

SMILES: COc1ccc(/C=C/C(=O)Nc2ccc3c(c2)CCC3)cc1O
inhibition (Peritoneal macrophage [1]): Active | inhibition (Peritoneal macrophage [2]): Active

SMILES: COc1ccc(/C=C/C(=O)Nc2ccc3c(c2)CCC3)cc1OC
inhibition (Peritoneal macrophage [1]): Active | inhibition (Peritoneal macrophage [2]): Active

SMILES: Cc1ncsc1C(=O)Nc1ccc2c(c1)CCC2
inhibition (Peritoneal macrophage [1]): Active | inhibition (Peritoneal macrophage [2]): Active

SMILES: O=C(Nc1ccc2c(c1)CCC2)c1ccccc1C(F)(F)F
inhibition (Peritoneal macrophage [1]): Active | inhibition (Peritoneal macrophage [2]): Active

SMILES: CN1CCN(c2ccc(NC(=O)c3cc(O)c(O)c(O)c3)cc2)CC1
inhibition (Peritoneal macrophage [1]): Active | inhibition (Peritoneal macrophage [2]): Active

SMILES: COc1cc(NC(=O)c2cc(O)c(O)c(O)c2)cc(OC)c1
inhibition (Peritoneal macrophage [1]): Active | inhibition (Peritoneal macrophage [2]): Active

Stability [7]: Stable
SMILES: O=C(Cc1cccc2ccccc12)Nc1ccc2c(c1)CCC2
inhibition (Peritoneal macrophage [3]): Dose-dependent effect | inhibition at 10 µM (Peritoneal macrophage [4]): > 50% | inhibition (Peritoneal macrophage [1]): Active | inhibition at 10 µM (Peritoneal macrophage [5]): > 50% | inhibition (Peritoneal macrophage [6]): Dose-dependent effect | inhibition (Peritoneal macrophage [2]): Active

SMILES: O=C(Cc1ccc([N+](=O)[O-])cc1[N+](=O)[O-])Nc1ccc2c(c1)CCC2
inhibition (Peritoneal macrophage [1]): Active | inhibition (Peritoneal macrophage [2]): Active

SMILES: COc1ccc(NC(=O)c2cc(O)c(O)c(O)c2)cc1
inhibition (Peritoneal macrophage [1]): Active | inhibition (Peritoneal macrophage [2]): Active

SMILES: O=C(Nc1ccc2cc[nH]c2c1)c1cc(O)c(O)c(O)c1
inhibition (Peritoneal macrophage [1]): Active | inhibition (Peritoneal macrophage [2]): Active

SMILES: COc1ccccc1CNC(=O)c1cc(O)c(O)c(O)c1
inhibition (Peritoneal macrophage [1]): Active | inhibition (Peritoneal macrophage [2]): Active

SMILES: O=C(Nc1ccc(N2CCOCC2)cc1)c1cc(O)c(O)c(O)c1
inhibition (Peritoneal macrophage [1]): Active | inhibition (Peritoneal macrophage [2]): Active

SMILES: O=C(Nc1ccc2c(c1)CCC2)c1cccc(N2CCCC2)c1
inhibition (Peritoneal macrophage [1]): Active | inhibition (Peritoneal macrophage [2]): Active

SMILES: O=C(Nc1ccc2c(c1)CCC2)c1cccc(N2CCOCC2)c1
inhibition (Peritoneal macrophage [1]): Active | inhibition (Peritoneal macrophage [2]): Active

SMILES: O=C(Nc1ccccc1)c1cc(O)c(O)c(O)c1
inhibition (Peritoneal macrophage [1]): Active | inhibition (Peritoneal macrophage [2]): Active

SMILES: O=C(Nc1ccc2c(c1)CCC2)c1c(Cl)cccc1Cl
inhibition (Peritoneal macrophage [1]): Active | inhibition (Peritoneal macrophage [2]): Active

SMILES: O=C(NCc1ccccc1)c1cc(O)c(O)c(O)c1
inhibition (Peritoneal macrophage [1]): Active | inhibition (Peritoneal macrophage [2]): Active

SMILES: COc1cc(/C=C/C(=O)Nc2ccc3c(c2)CCC3)cc(OC)c1O
inhibition (Peritoneal macrophage [1]): Active | inhibition (Peritoneal macrophage [2]): Active

SMILES: O=C(CCCc1c[nH]c2ccccc12)Nc1ccc2c(c1)CCC2
inhibition (Peritoneal macrophage [1]): Active | inhibition (Peritoneal macrophage [2]): Active

Stability [7]: Stable
SMILES: CN(C)c1ccccc1C(=O)Nc1ccc2c(c1)CCC2
inhibition (Peritoneal macrophage [3]): Dose-dependent effect | inhibition at 10 µM (Peritoneal macrophage [4]): > 50% | inhibition (Peritoneal macrophage [1]): Active | inhibition at 10 µM (Peritoneal macrophage [5]): > 50% | inhibition (Peritoneal macrophage [6]): Dose-dependent effect | inhibition (Peritoneal macrophage [2]): Active

SMILES: CC(=O)Nc1ccc(C(=O)Nc2ccc3c(c2)CCC3)cc1
inhibition (Peritoneal macrophage [1]): Active | inhibition (Peritoneal macrophage [2]): Active
